Test system: MS2 coat protein
Assay: apparent Kd, MS2 coat protein; higher = weaker binding; RNA-MaP array; FMN 200 µM where present
Summary of the method: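 Stalled E. coli RNA polymerase produced the designs on Illumina sequencing-chip clusters. SNAP-549-labelled MS2 coat protein was added from 0.7 or 1.5 nM, doubling to 3 µM, without and then with constant ligand, in 100 mM Tris-HCl pH 7.5, 80 mM KCl, 4 mM MgCl2, BSA, DTT, yeast tRNA and Tween-20. The apparent Kd is the median of filtered per-cluster fits of green signal normalised to red-channel RNA signal and control-cluster median Fmax.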

[1] = designed as: OFF switch for flavin mononucleotide, no ligand
[2] = ligand present: flavin mononucleotide, designed as: OFF switch for flavin mononucleotide
[3] = designed as: ON switch for flavin mononucleotide, no ligand
[4] = ligand present: flavin mononucleotide, designed as: ON switch for flavin mononucleotide

| Sequence | apparent Kd [1] [nM] | apparent Kd [2] [nM] | apparent Kd [3] [nM] | apparent Kd [4] [nM] |
| --- | --- | --- | --- | --- |
| AACGUGUGAGGAUAUGCACGAGUGACAGGGAGGCUGUCACAGCAGAAGGUACAUGAGGAUCACCCAUGUGAAAU | 24.9 | 20.6 |  |  |
| UAAUGUAUAUAGGAUAUCUAGCUGGAUACAGCUAGAGAAGGAUGUACAUGAGGAUCACCCAUGUAAAUCUCAAU | 18.3 | 31.2 |  |  |
| AUUUCGUUAGCAGGAUAUGGACAGGCCUGUCCGUAUUGAGUCAGUAACAUGAGGAUCACCCAUGUCCAGAAGGGCUCGAAGGGA | 11.2 | 12.3 |  |  |
| UUUUAACAUGAGGAUCACCCAUGUGAGGAUAUCGAAAUUUAUAUUAAUAUUAAUAUUACGAGAAGGCACAUUUU | 77.8 | 101 |  |  |
| UUUGGGUGGCUGGAGGAUAUUCGAGUGGUUACAUGAGGAUCACCCAUGUGUCGCGCGGUACACGAGGAGAAGGCUGGCGGCCGUU |  |  | 50.8 | 22.4 |
| UACGUUAUACGCAACAUGAGGAUCACCCAUGUUAGCCGAUCACAGGAUAUGUUGGAGCCGGUCGGACAGAAGGGUGAGUUUGCU |  |  | 47.9 | 43.3 |
| UACUACGCAGGAUAUACAUGAGGAUCACCCAUGUGUCUGCGAUAGGCACGUGAUAUCCGUAGAAGGGUGUAGAU | 30.4 | 79.5 |  |  |
| CAGGUAGACUGAGGAUAUACACUAAACAGCUAGUCUAUCUAGCUGAUCACAUGAGGAUCACCCAUGUAGAAGGCAGUCUGCCUG | 19.6 | 56.5 |  |  |
| AAAACGGCGCAUCCCGCGCCAACUACAGAAGGCCAACAUGAGGAUCACCCAUGUACAAACUAGAUGGAGGAUAUGUAGGUUCUA |  |  | 5.18 | 4.2 |
| UCAAUCACUGGAGGAUAUGUACUAAUUUGCGGUUCCUCGAUAUCUCACAUGAGGAUCACCCAUGUACAGAAGGCUAGUCGGAAA | 783 | 99.7 |  |  |
| ACGCACGGAGGAUAUACAUGAGGAUCACCCAUGUCGGUGUAUUUUCGGCCAAAAUUUUGUAGAAGGCUGUCGUG | 222 | 526 |  |  |
| AAGAAGCUCACAGGAUAUCAGUAUAUGCGAUCUAGCGUAUUAAUGAACUGCUGAGAAGGGUGAGACAUGAGGAUCACCCAUGUA |  |  | 23.3 | 62.2 |
| UGUUAGUAGUGAGGAUAUACAUACACCUUACAUGAGGAUCACCCAUGUUUUAAGAUUGAUAGAUAGUAGAAGGCACAUGAUGAU |  |  | 59 | 23 |
| AACCUGAGGCUUUGCUUUAGGUGAACAUGAGGAUCACCCAUGUAGGAUAUGGUAGGCUUUGCUUACCAGAAGGACAUAUUAAUU | 39.3 | 86.1 |  |  |
| UUACUCAUGUAAGGAUAUGUAGCCGUUUCGGCUGCAGAAGGUACUAUAAUACAUGAGGAUCACCCAUGUCUAUAAAAUAAAGAC |  |  | 34.6 | 25.6 |
| UCACGGUAUGUAGGAUAUGCAUAGCAUUGCUAUGCAGAAGGACAUGAGGAUCACCCAUGUAUGUAUUCCAUACAAAUCCCGUGU | 5.68 | 5.58 |  |  |
| GUAGCUUUCCGAGGAUAUUCAUACCGGAAACGGACAUGAGGAUCACCCAUGUGGCGAAAGCCUUGGGAGAAGGCGGAAAGCUAC |  |  | 446 | 23.4 |
| UGUGUGUGGCAGGAUAUGCAGGUAAUAGGACGGGUAGAAGGGUCUACAUGAGGAUCACCCAUGUGGCCGGUUGG | 16.1 | 16 |  |  |
| UCGGCGCGAGGAUAUACGUUUGCUUUUUAGGAUCGUGGCGUACAUGAGGAUCACCCAUGUAGAAGGCGCGCCGC | 13.8 | 20.3 |  |  |
| GGAUAGCACAGAGGAUAUACGUGCUAGAGAUACUAGCAAAAUUUCCUCACAUGAGGAUCACCCAUGUAGAAGGCUGUCCUAUCG | 4.44 | 5.5 |  |  |
| CAGUACUGAGGAUAUACAUGAGGAUCACCCAUGUGUCUAAGGUAGGAUACUACCAUUAGUAGAAGGCAGUACUG | 12.4 | 18.1 |  |  |
| GGCUUCUUCACAGGAUAUGGUUUUUUAAGUAUACAUGAGGAUCACCCAUGUCCAGAAGGGUGAGGGUCCGGCGUACAGUGUCGG |  |  | 645 | 30.4 |
| GUUUAGUGAGGAUAUGUGGCUUCGAUCGAGCGCGGUCUGCUACAGAAGGCACAUGAGGAUCACCCAUGUUUCUC | 118 | 424 |  |  |
| CAUGUCCUCACAGGAUAUGCAAUGUAUUUCAUUGCAGAAGGGUGAAUACAUGAGGAUCACCCAUGUGGACAUGAUAUAUUUAAU |  |  | 725 | 77.8 |
| GAAUAUUAGCAAGGAUAUCGGCUUACUAUAACUUUAUGCCCUGGGACAUGAGGAUCACCCAUGUACGAGAAGGUGCUUACUACA | 18.9 | 29.4 |  |  |
| AAUUCUAGGGUCAGCCUUAACACAUGAGGAUCACCCAUGUACAGAAGGCGAAGCAAAUGGACACUCGAGGAUAUGUACACUCCG | 6.22 | 8.01 |  |  |
| UUUAACGUAGCAGGAUAUUGACGACUUGGGACAUGAGGAUCACCCAUGUUGCAAGAAGGGCUUAGUCAAGACACGAGCGGUGUU | 6.54 | 8.15 |  |  |
| GCCAUCGCAUGAGGAUAUGGCACCGUUUCGGUGCCAGAAGGCAUGUCAUAAGACAUGAGGAUCACCCAUGUAGUUAAGAUGGCA |  |  | 741 | 47.6 |

| Sequence | apparent Kd [1] [nM] | apparent Kd [2] [nM] | apparent Kd [3] [nM] | apparent Kd [4] [nM] |
| --- | --- | --- | --- | --- |
| UAUAUAUAGUAAGGAUAUGUAAUUAUUUUAUAGACAGAAGGUACUGACAUGAGGAUCACCCAUGUUUUAGUGUGGGCAUGUAGA | 85.2 | 130 |  |  |
| GUGUACAGAGGAUAUACUUGAAUCUAGCGAAGCUAGGUUUGACAUGAGGAUCACCCAUGUAGAAGGCUGUACAC | 15.3 | 20.5 |  |  |
| UUCCAACGAGGAUAUCGAUGGUGGAACAUGAGGAUCACCCAUGUAUGAGAUAGUGUAGUUCGAGAAGGCGUUCAGU | 58 | 32.3 |  |  |
| UAAAUACAUGAGGAUCACCCAUGUCAAAAGACAUGAGGAUAUGUACAGACUUCGGUCUGUACAGAAGGCAUGAAUA |  |  | 652 | 46.7 |
| AUGCUAUACGAAGGAUAUGGUUACAUGAGGAUCACCCAUGUUAUGAUUGGUUACUUGUUUAGUUUCCAGAAGGUCGUAUAUUUA | 51 | 235 |  |  |
| ACGUCUUAGUAGAAGGGACAUCGGCUGGUAAGCAUCAUCUCCUUCUCACAUGAGGAUCACCCAUGUCAGGAUAUACUAAGAUAC | 12.9 | 38.7 |  |  |
| CGCAAACUUGGGUUUAAUGGUGCAUAGGAUAUGCUUGUACAUGAGGAUCACCCAUGUACUAUUGUGCAGAAGGGUGCAUUUGCG |  |  | 7.97 | 5.77 |
| GGAAUGUCGGGAGGAUAUCCAAAUGUAUACAUAGGAGAAGGCCCGCACAUGAGGAUCACCCAUGUAAUAACGCGUGGCAUCUAC | 81.3 | 169 |  |  |
| GAUCGUAUCCUAGGAUAUUCAUUAAAACAUGAGGAUCACCCAUGUAAAUUGGGAGAAGGAGGAUACGAUCAACAGCGAAAGCUG |  |  | 35.3 | 6.52 |
| UUGGACGUCGUAAGAUAUGUAGGAUAUUCCUACAUGAGGAUCACCCAUGUUGACAUGGAAGAAGGACAGAAGGACGAUGUCCAU |  |  | 285 | 5.51 |
| GGGUACAUCGGAGGAUAUCAUGUAAAUACAUGAGGAUCACCCAUGUCGAUGGAGACAUCGGAGAUUGAGAAGGCCGAUGGACCG |  |  | 163 | 8.74 |
| CUGUGUUGCGGGCAGGAUAUGUAUUGGAAUACAUGAGGAUCACCCAUGUGCGGGUGUUUCACCCGACAGAAGGGCCAAUCGCGAC |  |  | 363 | 34.9 |
| AUACCACGAGGAUAUCGUCUCUCCCACAUGAGGAUCACCCAUGUUAUCCAUGUUUCGUUUCGAGAAGGCGUGGGUU | 83.2 | 70.2 |  |  |
| GGAUGACAAAGUCAUCCAAUACGAACAUGAGGAUCACCCAUGUAGGAUAUGCUACUCAAAGAGUAGCAGAAGGACAUGUGCCUU | 33.8 | 252 |  |  |
| AUGCUAGUGUGAGGAUAUACAUGAGGAUCACCCAUGUGUCCGAAGUACCGGACAUGAGGUACGUCGUAGAAGGUACAUUAGCAU | 21 | 102 |  |  |
| UAUAUGUCAGGAUAUUAGUUGUGUUAGAAUUUAACUUCUGCUGAGAAGGGACAUGAGGAUCACCCAUGUUCCUC | 15.9 | 21.2 |  |  |
| GGAUAGGACAGAGGAUAUACGUGCUAGAGAUACUAGCAAAAUUUCCUCACAUGAGGAUCACCCAUGUAGAAGGCUGUCCAAUCG | 13.8 | 429 |  |  |
| GCAGCUAAUGCAGGAUAUCAGCACGUGUAGUGCUGAGAAGGGCACAUGAGGAUCACCCAUGUGAUCAAUUAAUCUUAAUGCUGC | 17.3 | 54.5 |  |  |
| AUACUCAUGUAAGGAUAUGCAGCCGAACCGGCUGCAGAAGGUACUAUAAUACAUGAGGAUCACCCAUGUCAAAAUAAAAUAGUU |  |  | 52 | 21.5 |
| GAUCCUUCUGUUAGGAUAUGCUUUGGGCUUCCGCAGUAGAAGGAACAUGAGGAUCACCCAUGUCCGAUGCCGUC | 74.6 | 101 |  |  |
| UGUGCGUAUGUGAGGAUAUGCUGGUCCUUGGAUCGGCAGAAGGCACAUGAGGAUCACCCAUGUGGUGUCGUACA | 493 | 19.2 |  |  |
| UUUUAACAUGAGGAUCACCCAUGUGAGGAUAUCGAAAUUUAUAUUAAUAUUAUUUAAUCGAGAAGGCACAUUUU | 110 | 118 |  |  |
| UUUUUGUCAGGAUAUGAGUAGUAGAACAAUAGUACUACUACUCAGAAGGGACAUGAGGAUCACCCAUGUUCCUC | 15.2 | 54.1 |  |  |
| CGGCCGCUACGCCGGCUCGACGCACAGGAUAUGCAGUUACAUGAGGAUCACCCAUGUGGCCAUGUGCAGAAGGGUGAUUCGCGA |  |  | 135 | 43.6 |
| AAUUAAUUAAUACAUGAGGAUCACCCAUGUAAUUAUUAGAUCUAGGAUAUCAGCUCGAAUAGAGCUGAGAAGGAGAUCACAUGU |  |  | 19.4 | 15 |
| GGACCGCGCAGAAUUGGCGGCCGGCAGGAUAUGACAUGAGGAUCACCCAUGUGAACUCCAUUGGGUCAGAAGGGCCACGACACA | 21.1 | 66.8 |  |  |
| CAAGGCGGUGAAGGAUAUACACGGGCGUUGCCAAACAUGAGGAUCACCCAUGUAGAAGGUCACCCUGAGAAGGCUUUAUGCCAU | 382 | 45.2 |  |  |
